Test results as given in ChEMBL document CHEMBL1255395, “Laninamivir prodrug CS-8958, a long-acting neuraminidase inhibitor, shows superior anti-influenza virus activity after a single administration” (Antimicrob Agents Chemother, 2010).
Activity calls are given as the source filed them. No cut-off for these calls is given here.

What was measured:
[1] = Half life in human; assay type: ADME, organism-based; settings: in vivo
[2] = test system: Influenza A virus; assay: Antimicrobial activity against Influenza A virus (A/Puerto Rico/8/34(H1N1)) infected in BALB/c mouse assessed as reduction in viral titer in lung at 14 mg/kg, itn administered for 7 days before infection; assay type: functional, organism-based; parameters: dose 14 mg/kg; settings: A/Puerto Rico/8/1934(H1N1)
Summary of the method: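 Female BALB/c mice (5–6 wk) given one intranasal dose in saline (50 μl) 7 days before intranasal infection with A/PR/8/34, 500 PFU. Lungs (three mice per time point) excised on days 1, 2, 3 and 4 and homogenized in PBS-BSA/PS. Titer determined by MDCK plaque assay, read as log10 PFU/lungs, mean ± SD (n = 3). AUC expressed as percent of saline control.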

[3] = test system: Influenza B virus; assay: Antimicrobial activity against Influenza B virus (B/Hong Kong/05/1972) infected in BALB/c mouse assessed as increase in mouse survival at 9.6 mg/kg, itn administered for 7 days before infection; assay type: functional, organism-based; parameters: dose 9.6 mg/kg
[4] = test system: Influenza A virus; assay: Antimicrobial activity against Influenza A virus (A/Puerto Rico/8/34(H1N1)) infected in BALB/c mouse assessed as increase in mouse survival at 3.3 mg/kg, itn administered for 7 days before infection; assay type: functional, organism-based; parameters: dose 3.3 mg/kg; settings: A/Puerto Rico/8/1934(H1N1)
[5] = test system: Influenza B virus; assay: Antimicrobial activity against Influenza B virus (B/Hong Kong/05/1972) infected in BALB/c mouse assessed as increase in mouse survival at 3.3 mg/kg, itn administered for 7 days before infection; assay type: functional, organism-based; parameters: dose 3.3 mg/kg
[6] = test system: Influenza B virus; assay: Antimicrobial activity against Influenza B virus (B/Malaysia/2506/2004) infected itn dosed Mustela putorius furo assessed as nasal viral titer treated after 4 hrs post infection measured after 1 day; assay type: functional, organism-based
Summary of the method: (§1)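 Ferrets (600–800 g), seronegative by hemagglutination inhibition, anaesthetized with ketamine/xylazine and infected with B/Malaysia/2506/2004, 1,000 PFU/100 μl. From 4 hpi they received either a single intranasal dose (saline, 0.05 or 0.5 μmol/kg) or 25 mg/kg oral twice daily. Nasal wash titers measured by MDCK plaque assay on days 1, 2 and 3, log10 PFU/ml (n = 5). Undetectable samples entered at the lower limit of detection.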

[7] = test system: Influenza B virus; assay: Antimicrobial activity against Influenza B virus (B/Malaysia/2506/2004) infected itn dosed Mustela putorius furo assessed as nasal viral titer treated after 4 hrs post infection measured after 3 days; assay type: functional, organism-based; summary of the method: as §1
[8] = test system: Influenza A virus; assay: Antimicrobial activity against Influenza A virus (A/Puerto Rico/8/34(H1N1)) infected in BALB/c mouse assessed as reduction in viral titer in lung at 0.17 mg/kg, itn administered 11 hrs post infection measured after 35 hrs post infection; assay type: functional, organism-based; parameters: dose 0.17 mg/kg; settings: A/Puerto Rico/8/1934(H1N1)
Summary of the method: (§2)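 BALB/c mice infected intranasally with A/PR/8/34 at 30 PFU. Intranasal dosing at 0.5 μmol/kg began at 11 hpi, either repeated twice daily or given once followed by twice-daily saline. Lungs (n = 3) were taken at 35, 59 and 83 hpi and homogenized. Titers were measured by MDCK plaque assay as log10 PFU/lungs. Two-way ANOVA and Dunnett test were applied.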

[9] = test system: Influenza B virus; assay: Antimicrobial activity against Influenza B virus (B/Hong Kong/05/1972) infected in BALB/c mouse assessed as increase in mouse survival at 1.1 mg/kg, itn administered for 7 days before infection; assay type: functional, organism-based; parameters: dose 1.1 mg/kg
[10] = test system: Influenza A virus; assay: Antimicrobial activity against Influenza A virus (A/Puerto Rico/8/34(H1N1)) infected in BALB/c mouse assessed as increase in mouse survival at 1.6 mg/kg, itn administered for 7 days before infection; assay type: functional, organism-based; parameters: dose 1.6 mg/kg; settings: A/Puerto Rico/8/1934(H1N1)
[11] = test system: Influenza A virus; assay: Antimicrobial activity against Influenza A virus (A/Puerto Rico/8/34(H1N1)) infected in BALB/c mouse assessed as increase in mouse survival at 14 mg/kg, itn administered for 7 days before infection; assay type: functional, organism-based; parameters: dose 14 mg/kg; settings: A/Puerto Rico/8/1934(H1N1)
[12] = test system: Influenza A virus; assay: Antimicrobial activity against Influenza A virus (A/Puerto Rico/8/34(H1N1)) infected in BALB/c mouse assessed as increase in mouse survival at 7 mg/kg, itn administered for 7 days before infection; assay type: functional, organism-based; parameters: dose 7 mg/kg; settings: A/Puerto Rico/8/1934(H1N1)
[13] = test system: Influenza A virus; assay: Antimicrobial activity against Influenza A virus (A/Puerto Rico/8/34(H1N1)) infected in BALB/c mouse assessed as reduction in viral titer in lung at 0.17 mg/kg, itn administered 11 hrs post infection measured after 59 hrs post infection; assay type: functional, organism-based; parameters: dose 0.17 mg/kg; settings: A/Puerto Rico/8/1934(H1N1); summary of the method: as §2
[14] = test system: Influenza B virus; assay: Antimicrobial activity against Influenza B virus (B/Hong Kong/05/1972) infected in BALB/c mouse assessed as increase in mouse survival at 1.1 mg/kg, itn administered for 7 days before infection measured at day 20; assay type: functional
[15] = test system: Influenza A virus; assay: Antimicrobial activity against Influenza A virus (A/Puerto Rico/8/34(H1N1)) infected in BALB/c mouse assessed as increase in mouse survival at 4.7 mg/kg, itn administered for 7 days before infection; assay type: functional, organism-based; parameters: dose 4.7 mg/kg; settings: A/Puerto Rico/8/1934(H1N1)
[16] = test system: Influenza B virus; assay: Antimicrobial activity against Influenza B virus (B/Malaysia/2506/2004) infected itn dosed Mustela putorius furo assessed as nasal viral titer treated after 4 hrs post infection measured after 2 days; assay type: functional, organism-based; summary of the method: as §1
[17] = test system: Influenza A virus; assay: Antimicrobial activity against Influenza A virus (A/Puerto Rico/8/34(H1N1)) infected in BALB/c mouse assessed as increase in mouse survival at 1.7 mg/kg, itn administered for 7 days before infection; assay type: functional, organism-based; parameters: dose 1.7 mg/kg; settings: A/Puerto Rico/8/1934(H1N1)
Summary of the method: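 Single intranasal dose in saline (50 μl) given to anesthetized female BALB/c mice 7 days before intranasal infection with A/PR/8/34 at 500 PFU, n = 12. Survival was checked daily to day 20. Groups were compared with saline controls by Kaplan-Meier and log-rank test, with Bonferroni adjustment where needed.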

[18] = test system: Influenza A virus; assay: Antimicrobial activity against Influenza A virus (A/Puerto Rico/8/34(H1N1)) infected in BALB/c mouse assessed as reduction in viral titer in lung at 0.17 mg/kg, itn administered 11 hrs post infection measured after 83 hrs post infection; assay type: functional, organism-based; parameters: dose 0.17 mg/kg; settings: A/Puerto Rico/8/1934(H1N1); summary of the method: as §2

SMILES | half-life [1] [h] | Activity [2] | Activity [3] | Activity [4] | Activity [5] | Activity [6] | Activity [7] | Activity [8] | Activity [9] | Activity [10] | Activity [11] | Activity [12] | Activity [13] | Activity [14] [%] | Activity [15] | Activity [16] | Activity [17] | Activity [18]
CC(=O)N[C@H]1[C@H]([C@H](O)[C@H](O)CO)OC(C(=O)O)=C[C@@H]1N=C(N)N [ZANAMIVIR] | 2.8 | – | – | – | – | – | – | – | – | – | – | – | – | – | – | – | – | –
CC(=O)N[C@H]1[C@H]([C@H](O)[C@H](O)CO)OC(C(=O)O)=C[C@@H]1NC(=N)N [ZANAMIVIR] | – | Active | Active | Active | Active | Dose-dependent effect | Dose-dependent effect | Active | Active | Active | Active | Active | Active | 36 | Active | Dose-dependent effect | Active | Active
